Measured values as given in ChEMBL document CHEMBL1240443, “A study of cytotoxicity of novel chlorokojic acid derivatives with their antimicrobial and antiviral activities” (Eur J Med Chem, 2010).
In brackets after ≈: the same amount, converted by molar mass.

Columns and labels:
Candida parapsilosis = test: Antifungal activity against Candida parapsilosis ATCC 22019 by spectrophotometry; format: functional; details: Lodderomyces parapsilosis
Method in brief: (§1)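 Yeast broth microdilution in RPMI-1640 with L-glutamine, buffered to pH 7 with MOPS. Inoculum 10^5 c.f.u./mL, prepared by the spectrophotometric method. Two-fold dilutions from 256 to 0.125 µg/mL. Incubated at 35 °C for 24 h and 48 h in a humid chamber, triplicate.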

Staphylococcus aureus = test: Antimicrobial activity against methicillin-resistant Staphylococcus aureus by spectrophotometry; format: functional
Method in brief: (§2)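 Broth microdilution in Mueller–Hinton broth. Two-fold dilutions from 256 to 0.125 µg/mL. Inoculum 10^5 c.f.u./mL, diluted from a McFarland 0.5 culture. Incubated at 35 °C for 24 h and 48 h in a humid chamber, triplicate.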

Proteus mirabilis [1] = test: Antimicrobial activity against extended spectrum beta lactamase expressing Proteus mirabilis by spectrophotometry; format: functional; method in brief: as §2
Pseudomonas aeruginosa [2] = test: microbe, parasite or virus in culture; details: ATCC 10145
Escherichia coli [3] = test: Antimicrobial activity against extended spectrum beta lactamase expressing Escherichia coli by spectrophotometry; format: functional; method in brief: as §2
Proteus mirabilis [4] = test: Antimicrobial activity against Proteus mirabilis ATCC 7002 by spectrophotometry; format: functional; method in brief: as §2
Human respirovirus 3 = test: Antiviral activity against parainfluenza-3 virus infected in Vero cells assessed as reduction of virus-induced cytopathic effect; format: functional
Method in brief: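 Vero cells grown in EMEM with 10% fetal calf serum. Two-fold dilutions from 51.2 to 0.012 µg/mL, with PI-3 added at its TCID50-based titre, held 2 h at 37 °C in 5% CO2. CPE scored by microscope against untreated controls, giving the CPE-inhibitory concentration range.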

[5] = Cytotoxicity against african green monkey Vero cells after 48 hrs; format: cell-based; details: chlorocebus sabaeus
Method in brief: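 Confluent cell monolayers exposed to two-fold (Log2) dilutions of each sample (51.2–0.012 µg/mL) in EMEM, 5% CO2, 37 °C, 48 h. Scored by light microscopy against untreated cultures; rows damaging all cells counted toxic. Maximum non-toxic concentration (MNTC, µg/mL) taken as highest concentration leaving cells unaffected. Vero grown in EMEM/10% fetal calf serum with streptomycin/penicillin.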

Enterococcus faecalis [6] = test: Antimicrobial activity against Enterococcus faecalis ATCC 29212 by spectrophotometry; format: functional; method in brief: as §2
Candida albicans = test: Antifungal activity against Candida albicans ATCC 10231 by spectrophotometry; format: functional; method in brief: as §1
Acinetobacter baumannii [7] = test: Antimicrobial activity against Acinetobacter baumannii RSKK 02026 by spectrophotometry; format: functional; method in brief: as §2
Acinetobacter baumannii [8] = test: Antimicrobial activity against cephalosporin-resistant Acinetobacter baumannii by spectrophotometry; format: functional; method in brief: as §2
Klebsiella pneumoniae [9] = test: Antimicrobial activity against extended spectrum beta lactamase expressing Klebsiella pneumoniae by spectrophotometry; format: functional; method in brief: as §2
Escherichia coli [10] = test: Antimicrobial activity against Escherichia coli ATCC 35218 by spectrophotometry; format: functional; method in brief: as §2
Klebsiella pneumoniae [11] = test: Antimicrobial activity against Klebsiella pneumoniae RSKK 574 by spectrophotometry; format: functional; method in brief: as §2
Pseudomonas aeruginosa [12] = test: Antimicrobial activity against trimethoprim-sulfamethoxazole and tazobactum-induced Pseudomonas aeruginosa by spectrophotometry; format: functional; method in brief: as §2
[13] = Cytotoxicity against MDBK cells after 48 hrs; format: cell-based, Bos taurus; details: cattle
Enterococcus faecalis [14] = test: Antimicrobial activity against cephalosporin-resistant Enterococcus faecalis by spectrophotometry; format: functional; method in brief: as §2
Bacillus subtilis [15] = test: Antimicrobial activity against Bacillus subtilis ATCC 6633 by spectrophotometry; format: functional; method in brief: as §2
Bacillus subtilis [16] = test: Antimicrobial activity against ceftriaxone-resistant Bacillus subtilis by spectrophotometry; format: functional; method in brief: as §2

Compound | MIC (Candida parapsilosis) | MIC (Staphylococcus aureus) | MIC (Proteus mirabilis [1]) | MIC (Pseudomonas aeruginosa [2]) | MIC (Escherichia coli [3]) | MIC (Proteus mirabilis [4]) | CPE-inhibitory concentration (Human respirovirus 3) | MNTC at 48 h [5] | MIC (Enterococcus faecalis [6]) | MIC (Candida albicans) | MIC (Acinetobacter baumannii [7]) | MIC (Acinetobacter baumannii [8]) | MIC (Klebsiella pneumoniae [9]) | MIC (Escherichia coli [10]) | MIC (Klebsiella pneumoniae [11]) | MIC (Pseudomonas aeruginosa [12]) | MNTC at 48 h [13] | MIC (Enterococcus faecalis [14]) | MIC (Bacillus subtilis [15]) | MIC (Bacillus subtilis [16])
O=c1cc(CCl)oc(CN2CCC(O)(c3ccc(Cl)c(C(F)(F)F)c3)CC2)c1O | 8 µg/mL (≈ 17.7 µM) | 64 µg/mL (≈ 142 µM) | 64 µg/mL (≈ 142 µM) | 2 µg/mL (≈ 4.42 µM) | 64 µg/mL (≈ 142 µM) | 8 µg/mL (≈ 17.7 µM) | 0.05 µg/mL | 0.4 µg/mL | 16 µg/mL (≈ 35.4 µM) | 4 µg/mL (≈ 8.84 µM) | 4 µg/mL (≈ 8.84 µM) | 16 µg/mL (≈ 35.4 µM) | 64 µg/mL (≈ 142 µM) | 4 µg/mL (≈ 8.84 µM) | 4 µg/mL (≈ 8.84 µM) | 16 µg/mL (≈ 35.4 µM) | 0.8 µg/mL | 32 µg/mL (≈ 70.8 µM) | 1 µg/mL (≈ 2.21 µM) | 2 µg/mL (≈ 4.42 µM)
CCOC(=O)C1=C[C@@H](OC(CC)CC)[C@H](NC(C)=O)[C@@H](N)C1 [OSELTAMIVIR] |  |  |  |  |  |  | 0.012 µg/mL | 1.6 µg/mL |  |  |  |  |  |  |  |  |  |  |  | 
GENTAMICIN |  |  |  |  |  |  |  |  |  |  |  |  |  |  |  | 2 µg/mL |  |  |  | 
O=c1cc(CCl)oc(CN2CCN(Cc3ccc(Cl)c(Cl)c3)CC2)c1O | 8 µg/mL (≈ 19.2 µM) | 128 µg/mL (≈ 306 µM) | 64 µg/mL (≈ 153 µM) | 4 µg/mL (≈ 9.58 µM) | 4 µg/mL (≈ 9.58 µM) | 16 µg/mL (≈ 38.3 µM) | 0.05 µg/mL | 0.8 µg/mL | 16 µg/mL (≈ 38.3 µM) | 4 µg/mL (≈ 9.58 µM) | 8 µg/mL (≈ 19.2 µM) | 16 µg/mL (≈ 38.3 µM) | 4 µg/mL (≈ 9.58 µM) | 8 µg/mL (≈ 19.2 µM) | 8 µg/mL (≈ 19.2 µM) | 16 µg/mL (≈ 38.3 µM) | 0.4 µg/mL | 128 µg/mL (≈ 306 µM) | 1 µg/mL (≈ 2.39 µM) | 2 µg/mL (≈ 4.79 µM)
Nc1nc2c(ncn2COCCO)c(=O)[nH]1 [ACYCLOVIR] |  |  |  |  |  |  | 0.012 µg/mL |  |  |  |  |  |  |  |  |  | 1.6 µg/mL |  |  | 
CC1COc2c(N3CCN(C)CC3)c(F)cc3c(=O)c(C(=O)O)cn1c23 (stereo unspecified) [OFLOXACIN] |  | 64 µg/mL (≈ 177 µM) | 1 µg/mL (≈ 2.77 µM) |  |  | < 0.12 µg/mL |  |  | 1 µg/mL (≈ 2.77 µM) |  | 0.12 µg/mL (≈ 0.332 µM) | 64 µg/mL (≈ 177 µM) |  |  | < 0.12 µg/mL |  |  | 32 µg/mL (≈ 88.6 µM) |  | 
CC1(C)S[C@@H]2[C@H](NC(=O)[C@H](N)c3ccccc3)C(=O)N2[C@H]1C(=O)O [AMPICILLIN] |  | > 128 µg/mL | > 128 µg/mL |  | > 128 µg/mL | 2 µg/mL (≈ 5.72 µM) |  |  | 0.5 µg/mL (≈ 1.43 µM) |  | 2 µg/mL (≈ 5.72 µM) | > 128 µg/mL | > 128 µg/mL |  | 2 µg/mL (≈ 5.72 µM) |  |  | > 128 µg/mL | 0.12 µg/mL (≈ 0.343 µM) | 0.5 µg/mL (≈ 1.43 µM)
C[C@H]1COc2c(N3CCN(C)CC3)c(F)cc3c(=O)c(C(=O)O)cn1c23.C[C@H]1COc2c(N3CCN(C)CC3)c(F)cc3c(=O)c(C(=O)O)cn1c23.O [LEVOFLOXACIN] |  | 128 µg/mL | 1 µg/mL |  |  | < 0.12 µg/mL |  |  | 0.5 µg/mL |  | 0.12 µg/mL | 64 µg/mL |  |  | < 0.12 µg/mL |  |  | 32 µg/mL |  | 
OC(Cn1cncn1)(Cn1cncn1)c1ccc(F)cc1F [FLUCONAZOLE] | 4 µg/mL (≈ 13.1 µM) |  |  |  |  |  |  |  |  | 2 µg/mL (≈ 6.53 µM) |  |  |  |  |  |  |  |  |  | 
CC(=O)N1CCN(c2ccc(OCC3COC(Cn4ccnc4)(c4ccc(Cl)cc4Cl)O3)cc2)CC1 (stereo unspecified) [KETOCONAZOLE] | 1 µg/mL (≈ 1.88 µM) |  |  |  |  |  |  |  |  | 1 µg/mL (≈ 1.88 µM) |  |  |  |  |  |  |  |  |  | 
CC(=O)C1(c2ccccc2)CCN(Cc2oc(CCl)cc(=O)c2O)CC1 | 8 µg/mL (≈ 21.3 µM) | 128 µg/mL (≈ 341 µM) | 64 µg/mL (≈ 170 µM) | 4 µg/mL (≈ 10.6 µM) | 64 µg/mL (≈ 170 µM) | 16 µg/mL (≈ 42.6 µM) |  | 0.4 µg/mL | 64 µg/mL (≈ 170 µM) | 4 µg/mL (≈ 10.6 µM) | 4 µg/mL (≈ 10.6 µM) | 16 µg/mL (≈ 42.6 µM) | 64 µg/mL (≈ 170 µM) | 8 µg/mL (≈ 21.3 µM) | 8 µg/mL (≈ 21.3 µM) | 16 µg/mL (≈ 42.6 µM) | 0.4 µg/mL | 128 µg/mL (≈ 341 µM) | 1 µg/mL (≈ 2.66 µM) | 2 µg/mL (≈ 5.32 µM)
O=c1cc(CCl)oc(CN2CCC(O)(c3ccc(Br)cc3)CC2)c1O | 8 µg/mL (≈ 18.7 µM) | 64 µg/mL (≈ 149 µM) | 64 µg/mL (≈ 149 µM) | 2 µg/mL (≈ 4.67 µM) | 64 µg/mL (≈ 149 µM) | 8 µg/mL (≈ 18.7 µM) | 0.05 µg/mL | 0.8 µg/mL | 16 µg/mL (≈ 37.3 µM) | 4 µg/mL (≈ 9.33 µM) | 4 µg/mL (≈ 9.33 µM) | 16 µg/mL (≈ 37.3 µM) | 64 µg/mL (≈ 149 µM) | 4 µg/mL (≈ 9.33 µM) | 4 µg/mL (≈ 9.33 µM) | 16 µg/mL (≈ 37.3 µM) | 0.4 µg/mL | 32 µg/mL (≈ 74.6 µM) | 1 µg/mL (≈ 2.33 µM) | 2 µg/mL (≈ 4.67 µM)
O=c1cc(CCl)oc(CN2CCN(Cc3ccc(F)cc3)CC2)c1O | 16 µg/mL (≈ 43.6 µM) | 64 µg/mL (≈ 174 µM) | 64 µg/mL (≈ 174 µM) | 16 µg/mL (≈ 43.6 µM) | 64 µg/mL (≈ 174 µM) | 16 µg/mL (≈ 43.6 µM) | 0.05 µg/mL | 0.4 µg/mL | 16 µg/mL (≈ 43.6 µM) | 16 µg/mL (≈ 43.6 µM) | 32 µg/mL (≈ 87.2 µM) | 64 µg/mL (≈ 174 µM) | 64 µg/mL (≈ 174 µM) | 16 µg/mL (≈ 43.6 µM) | 16 µg/mL (≈ 43.6 µM) | 64 µg/mL (≈ 174 µM) | 1.6 µg/mL | 32 µg/mL (≈ 87.2 µM) | 32 µg/mL (≈ 87.2 µM) | 64 µg/mL (≈ 174 µM)
O=c1cc(CCl)oc(CN2CCN(C(c3ccccc3)c3ccc(Cl)cc3)CC2)c1O (stereo unspecified) | 8 µg/mL (≈ 17.4 µM) | 64 µg/mL (≈ 139 µM) | 64 µg/mL (≈ 139 µM) | 2 µg/mL (≈ 4.35 µM) | 64 µg/mL (≈ 139 µM) | 8 µg/mL (≈ 17.4 µM) | 0.1 µg/mL | 0.4 µg/mL | 16 µg/mL (≈ 34.8 µM) | 4 µg/mL (≈ 8.71 µM) | 4 µg/mL (≈ 8.71 µM) | 16 µg/mL (≈ 34.8 µM) | 64 µg/mL (≈ 139 µM) | 4 µg/mL (≈ 8.71 µM) | 4 µg/mL (≈ 8.71 µM) | 16 µg/mL (≈ 34.8 µM) | 0.4 µg/mL | 32 µg/mL (≈ 69.7 µM) | 1 µg/mL (≈ 2.18 µM) | 2 µg/mL (≈ 4.35 µM)
CC(C)(C)OC(=O)N1CCN(Cc2oc(CCl)cc(=O)c2O)CC1 | 8 µg/mL (≈ 22.3 µM) | 128 µg/mL (≈ 357 µM) | 64 µg/mL (≈ 178 µM) | 4 µg/mL (≈ 11.1 µM) | 64 µg/mL (≈ 178 µM) | 16 µg/mL (≈ 44.6 µM) | 0.2 µg/mL | 0.4 µg/mL | 8 µg/mL (≈ 22.3 µM) | 4 µg/mL (≈ 11.1 µM) | 8 µg/mL (≈ 22.3 µM) | 16 µg/mL (≈ 44.6 µM) | 64 µg/mL (≈ 178 µM) | 8 µg/mL (≈ 22.3 µM) | 8 µg/mL (≈ 22.3 µM) | 16 µg/mL (≈ 44.6 µM) | 0.8 µg/mL | 128 µg/mL (≈ 357 µM) | 1 µg/mL (≈ 2.79 µM) | 2 µg/mL (≈ 5.57 µM)
